Test results: PubChem BioAssay
The source made the active and inactive calls.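 How the source made its calls, unless noted: active means fluorescence slope after compound addition differing from the mean of all screened samples at 99.7% confidence, in either direction; inactive means the rest.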

Tests used:
[1] = inhibitors of TNFa-induced NFkB p65 translocation, primary screen, imaging, HUVEC, MLSMR starter and 10KST1 sets (AID 438;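 active means inhibition above 20% together with a positive visual image hit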;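 further: compound added about 3h40 before a 20 min TNFalpha stimulation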;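 on inhibition: signal is the nuclear over cytoplasmic p65 intensity ratio per well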); conditions: HUVEC TNFa-induced p65 nuclear translocation; cell count: measured here: nuclei count (cytotoxicity indicator), at 2.08 µM; inhibition: at 2 µM, stronger effect = higher value, 0% TNFa-plus-vehicle, 100% no-TNFa wells
[2] = inhibitors of E-selectin induction by TNFa, primary screen, imaging, HUVEC, immunofluorescence, MLSMR starter and 10KST1 sets (AID 487;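 active means visually confirmed hit in the image check and inhibition above 20%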;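 on inhibition: signal is fraction of cell area covered by stained E-selectin grains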;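 on nuclei count: 100% = median nuclei count of all wells on the same plate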); conditions: HUVEC TNFalpha-induced E-selectin immunofluorescence imaging, at 2 µM; inhibition: stronger effect = higher value; nuclei count: measured here: cell number, toxicity
[3] = DUSP6 inhibitors restoring Erk phosphorylation by chemical complementation, primary imaging in DUSP6-transfected HeLa (AID 609;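 active means compounds giving at least 50% inhibition in the cell-based MKP-3 phosphatase rescue imaging test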;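 on inhibition: phospho-Erk level distribution per well compared with pooled transfected vehicle control wells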); conditions: HeLa MKP-3 transfected, phospho-Erk imaging KS statistic, at 10 µM, cells stimulated with TPA for 15 min
[4] = target: Dual specificity protein phosphatase 6 (Homo sapiens) (UniProt Q16828); assay: as above; conditions: HeLa MKP-3 transfected, phospho-Erk imaging KS statistic; at 10 µM; stronger effect = higher value; cells stimulated with TPA for 15 min
[5] = target: Voltage-gated potassium channel subunit beta-2 (Rattus norvegicus) (UniProt P62483); assay: KvBeta enzyme negative modulators, primary screen, biochemical, NADPH fluorescence (AID 622;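 active means fluorescence slope higher than the sample average by over 3 SD, cut at about -0.22 in these data, passing the limit was not always enough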;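 further: slope of raw intensity against log time taken from 70 to 1610 s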); conditions: recombinant KvBeta, 4-cyanobenzaldehyde reduction, at 10 µM, stronger effect = higher value
[6] = target: Voltage-gated potassium channel subunit beta-2 (Rattus norvegicus) (UniProt P62483); assay: KvBeta positive modulators, primary screen, biochemical, NADPH fluorescence (AID 623;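 active means NADPH fluorescence slope more negative than the mean of all samples by about 3 SD, 99.7% confidence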;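 further: fluorescence intensity change per second fitted from 20 to 320 s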); conditions: Recombinant KvBeta, NADPH fluorescence decrease slope, 10 min; at 10 µM; stronger effect = lower value
[7] = target: Alpha-2C adrenergic receptor (Homo sapiens) (UniProt P18825); assay: modulators of alpha2C/GIRK thallium flux, primary screen, cell-based, HEK293 alpha2C/GIRK1/2 (AID 624); conditions: thallium flux BTC fluorescence, at 10 µM, actives lie on both sides;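 further: slope of fluorescence ratio to pre-addition baseline per second over 15 to 24 s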
[8] = inhibitors of larval lipid processing in zebrafish, primary screen, whole organism, PED6 fluorescence, gall bladder and intestine (AID 686;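 active means a full or partial loss of lipid-probe fluorescence in the fish gall bladder, intestine or both, judged by eye; inactive means no fluorescence loss, or compound toxic to the fish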;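 further: larvae 5 to 7 days old with five fish per well; signal comes from phospholipase A2 cleavage of quenched PED6 carried via bile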); conditions: Zebrafish larvae PED6 lipid processing, fluorescence scoring; screened at 20 µM (by protocol)
In short: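 Incubation: overnight exposure of larvae to compound plus PED6 / Test system: live zebrafish larvae aged 5-7 days, whole organism / Amount: 5 larvae per well / Read-out basis: visual per-well fluorescence inhibition score / Signal: visual fluorescence microscopy scoring of gall bladder, gut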

[9] = inhibitors of Chlamydomonas gravitaxis, primary screen, whole organism, Chlamydomonas reinhardtii, WT vs cilia-less mutant, absorbance, 96-well (AID 463189;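 active means inhibition at or above 50% relative to wild type and mutant plate controls; inactive means inhibition below 50%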;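 further: 0% = wild type cc124 cells in DMSO and 100% = ciliumless bld1 mutant cells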); conditions: OD600 absorbance, 2 days, at 10 µM, stronger effect = higher value
[10] = measured here: cell density z-score
[11] = measured here: nuclear c-Myc green intensity z-score
[12] = measured here: nuclear pErk red intensity z-score, stronger effect = higher value

Sequence of Alpha-2C adrenergic receptor (Homo sapiens) (P18825 whole entry, looked up): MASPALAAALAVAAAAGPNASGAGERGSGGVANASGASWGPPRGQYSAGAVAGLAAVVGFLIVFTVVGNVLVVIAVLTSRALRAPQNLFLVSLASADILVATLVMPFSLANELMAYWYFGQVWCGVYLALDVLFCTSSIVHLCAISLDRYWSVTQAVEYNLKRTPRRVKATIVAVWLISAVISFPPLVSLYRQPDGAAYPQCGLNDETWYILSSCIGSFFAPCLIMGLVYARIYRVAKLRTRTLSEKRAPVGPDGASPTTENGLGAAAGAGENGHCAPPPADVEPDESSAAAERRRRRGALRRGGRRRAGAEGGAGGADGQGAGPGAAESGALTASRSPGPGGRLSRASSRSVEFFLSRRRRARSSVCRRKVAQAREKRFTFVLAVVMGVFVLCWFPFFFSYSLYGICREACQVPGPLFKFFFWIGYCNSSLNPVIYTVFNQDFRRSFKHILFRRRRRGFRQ
Sequence of Dual specificity protein phosphatase 6 (Homo sapiens) (Q16828 whole entry, looked up): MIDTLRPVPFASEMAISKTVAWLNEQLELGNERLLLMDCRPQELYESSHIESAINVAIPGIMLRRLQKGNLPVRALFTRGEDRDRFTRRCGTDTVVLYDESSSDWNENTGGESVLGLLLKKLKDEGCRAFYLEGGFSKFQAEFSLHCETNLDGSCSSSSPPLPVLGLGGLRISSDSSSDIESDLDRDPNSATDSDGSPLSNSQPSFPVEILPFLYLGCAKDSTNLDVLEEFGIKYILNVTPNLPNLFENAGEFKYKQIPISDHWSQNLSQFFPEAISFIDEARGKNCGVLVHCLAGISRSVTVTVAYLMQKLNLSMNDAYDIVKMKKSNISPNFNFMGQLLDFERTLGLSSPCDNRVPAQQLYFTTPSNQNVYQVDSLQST
Sequence of Voltage-gated potassium channel subunit beta-2 (Rattus norvegicus) (P62483 whole entry, looked up): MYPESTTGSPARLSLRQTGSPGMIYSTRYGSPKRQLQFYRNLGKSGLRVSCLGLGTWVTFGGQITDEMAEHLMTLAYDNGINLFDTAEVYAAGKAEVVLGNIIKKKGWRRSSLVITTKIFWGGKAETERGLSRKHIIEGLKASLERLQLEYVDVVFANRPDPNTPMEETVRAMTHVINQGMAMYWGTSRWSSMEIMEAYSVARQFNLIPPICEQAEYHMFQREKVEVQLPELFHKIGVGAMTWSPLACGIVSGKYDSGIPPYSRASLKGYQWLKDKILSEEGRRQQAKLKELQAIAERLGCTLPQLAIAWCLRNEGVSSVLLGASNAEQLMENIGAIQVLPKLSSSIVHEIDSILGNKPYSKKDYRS

Compound	cell count [1]	inhibition [1]	inhibition [2]	nuclei count [2] [%]	z-score [3, 10]	z-score [3, 11]	z-score [3, 12]	inhibition [4]	fluorescence slope [5]	NADPH fluorescence slope [6]	slope [7]	outcome [8]	inhibition [9]
O=C(Nc1nc(=O)c2ccccc2s1)c1ccccc1	647	5.5% (inactive)	-58.7% (inactive)	158	0.159	-0.389	0.0783	9.61% (inactive)	-0.505 (inactive)	-4.5e-05 (inactive)	0.00905 (active)	inactive	13.1% (inactive)
CCOC(=O)COc1ccc(Oc2nc(C)cc(OC)n2)nn1	443	-4.6% (inactive)	-136% (inactive)	152	0.693	-0.0792	0.257	0.671% (inactive)	-0.417 (inactive)	-8.4e-05 (inactive)	0.00639 (inactive)	inactive	9.9% (inactive)
O=c1[nH]nc2n1CCCCC2	530	-27.5% (inactive)	-139% (inactive)	180	1.3	-1.27	-0.317	7.73% (inactive)	-0.501 (inactive)	-0.000113 (inactive)	0.00508 (inactive)	inactive	11.3% (inactive)
CCCCOc1ccc(CN(C)c2ncnc(N)n2)cc1	657	-1.7% (inactive)	-51.5% (inactive)	180	-0.491	0.207	-0.506	5.57% (inactive)	-0.503 (inactive)	-0.00011 (inactive)	0.00652 (inactive)	inactive	29.8% (inactive)
CCSc1nnc(N(CCC#N)CCC#N)s1	364	-4.7% (inactive)	-60.2% (inactive)	114	-0.814	0.606	-1.64	5.57% (inactive)	-0.474 (inactive)	-5.4e-06 (inactive)	0.00528 (inactive)	inactive	-11.4% (inactive)
CC1(C)Cc2c(C#N)c(NCCN3CCOCC3)nc(-c3ccco3)c2CO1	579	-8.4% (inactive)	-62.4% (inactive)	149	0.114	1.74	-1.62	26.5% (inactive)	-0.295 (inactive)	-3e-06 (inactive)	0.00581 (inactive)	inactive	34% (inactive)
